Results: ChEMBL document CHEMBL2150969, “Design, synthesis and biological evaluation of nuclear receptor-degradation inducers” (Bioorg Med Chem, 2011)
The source made the active and inactive calls. The rule behind the calls is not given here.

Legend:
[1] = target: Baculoviral IAP repeat-containing protein 2 (Homo sapiens) (UniProt Q13490); assay: Induction of cIAP1-mediated ERalpha degradation in human MCF7 cells at 1 to 30 uM after 24 hrs by Western blot analysis; format: cell-based
Outline: (§1)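 MCF-7 cells were kept in D-MEM with 10% FBS and penicillin/streptomycin, with 2 nM E2 as physiological agonist, at 37 °C under 5% CO2. Cells (1×10^6) were treated, lysed in SDS buffer and protein was BCA-normalized. Lysates ran on 10-20% SDS-PAGE and PVDF, blocked with 5% skim milk, then probed with rabbit polyclonal anti-ERα (1:200) and β-actin. Detection used HRP secondaries and ECL.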

[2] = system: MCF7; assay: Induction of ERalpha degradation in human MCF7 cells at 30 uM after 24 hrs by Western blot analysis; format: functional, cell-based; outline: as §1
[3] = target: Baculoviral IAP repeat-containing protein 2 (Homo sapiens) (UniProt Q13490); assay: Induction of cIAP1-mediated ERalpha degradation in human MCF7 cells at 30 uM after 24 hrs by Western blot analysis; format: cell-based; outline: as §1
[4] = target: Baculoviral IAP repeat-containing protein 2 (Homo sapiens) (UniProt Q13490); assay: Induction of FLAG-tagged cIAP1 expressed in human HT1080 cells assessed as RARalpha degradation at 10 uM after 6 hrs by Western blot analysis in presence of proteasome inhibitor MG132 added 30 mins prior to compound treatment; format: cell-based; conditions: HT-1080
Outline: (§2)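 HT-1080 cells were grown in RPMI 1640 with 10% heat-inactivated FBS at 37 °C under 5% CO2. Cells (1×10^6) were treated, then lysed in SDS buffer and protein was equalized by BCA. Lysates ran on 10-20% SDS-PAGE and went to PVDF, blocked with 5% skim milk/TBS-T. Blots were probed with anti-CRABP-II or anti-RARα plus β-actin, HRP secondaries, and ECL detection.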

[5] = target: Baculoviral IAP repeat-containing protein 2 (Homo sapiens) (UniProt Q13490); assay: Induction of FLAG-tagged cIAP1 expressed in human HT1080 cells assessed as RARalpha degradation after 24 hrs by Western blot analysis; format: cell-based; conditions: HT-1080; outline: as §2
[6] = target: Baculoviral IAP repeat-containing protein 2 (Homo sapiens) (UniProt Q13490); assay: Induction of FLAG-tagged cIAP1 expressed in human HT1080 cells assessed as RARalpha degradation at 10 uM after 6 hrs by Western blot analysis in presence of RAR antagonist LE540 added 30 mins prior to compound treatment; format: functional, cell-based; conditions: HT-1080; outline: as §2
[7] = target: Baculoviral IAP repeat-containing protein 2 (Homo sapiens) (UniProt Q13490); assay: Induction of FLAG-tagged cIAP1 expressed in human HT1080 cells assessed as CRABP-2 degradation at 1 to 30 uM after 24 hrs by Western blot analysis; format: cell-based; conditions: HT-1080; outline: as §2
[8] = system: HT-1080; assay: Induction of CRABP-2 degradation in human HT1080 cells at 10 uM after 24 hrs by Western blot analysis; format: functional, cell-based; outline: as §2
[9] = target: Baculoviral IAP repeat-containing protein 2 (Homo sapiens) (UniProt Q13490); assay: Induction of FLAG-tagged cIAP1 expressed in human HT1080 cells assessed as RARalpha degradation at 10 uM after 24 hrs by Western blot analysis; format: cell-based; conditions: HT-1080; outline: as §2
[10] = system: HT-1080; assay: Induction of RARalpha degradation in human HT1080 cells at 10 uM after 24 hrs by Western blot analysis; format: functional, cell-based; outline: as §2
[11] = target: Baculoviral IAP repeat-containing protein 2 (Homo sapiens) (UniProt Q13490); assay: Induction of cIAP1-mediated AR degradation in human MCF7 cells at 30 uM after 24 hrs by Western blot analysis relative to control; format: cell-based
Outline: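 MCF-7 cells were grown in D-MEM with 10% FBS, penicillin/streptomycin and 10 nM DHT at 37 °C under 5% CO2. Cells (1×10^6) were treated, lysed in SDS buffer, and equal protein (by BCA) was run on 10-20% SDS-PAGE and transferred to PVDF. Blots were blocked in 5% skim milk/TBS-T, probed with mouse monoclonal anti-AR (1:200) and β-actin antibody, and read by ECL.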

[12] = target: Baculoviral IAP repeat-containing protein 2 (Homo sapiens) (UniProt Q13490); assay: Induction of FLAG-tagged cIAP1 expressed in human HT1080 cells assessed as RARalpha degradation at 30 uM after 24 hrs by Western blot analysis; format: cell-based; conditions: HT-1080; outline: as §2

Chain of Baculoviral IAP repeat-containing protein 2 (Homo sapiens) (Q13490 whole entry): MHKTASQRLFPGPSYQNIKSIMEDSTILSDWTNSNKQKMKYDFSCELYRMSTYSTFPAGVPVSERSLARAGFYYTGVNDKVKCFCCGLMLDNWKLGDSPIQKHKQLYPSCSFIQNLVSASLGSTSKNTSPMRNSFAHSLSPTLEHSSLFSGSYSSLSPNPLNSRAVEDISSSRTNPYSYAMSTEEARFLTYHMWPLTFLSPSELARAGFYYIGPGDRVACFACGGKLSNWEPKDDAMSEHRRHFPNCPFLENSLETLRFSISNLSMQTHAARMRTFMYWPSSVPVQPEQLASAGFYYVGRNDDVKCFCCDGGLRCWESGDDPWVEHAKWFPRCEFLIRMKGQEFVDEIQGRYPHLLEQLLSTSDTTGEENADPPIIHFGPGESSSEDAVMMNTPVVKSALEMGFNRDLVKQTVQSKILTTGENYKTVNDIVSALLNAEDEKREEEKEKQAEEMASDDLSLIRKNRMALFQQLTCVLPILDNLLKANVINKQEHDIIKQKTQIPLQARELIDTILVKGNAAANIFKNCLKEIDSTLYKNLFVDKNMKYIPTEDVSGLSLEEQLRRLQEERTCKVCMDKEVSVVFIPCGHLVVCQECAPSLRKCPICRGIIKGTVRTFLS

In the case of `CC(C)C[C@H](NC(=O)CCCc1ccccc1)C(=O)NCCOCCOCCNC(=O)CO/N=C1\CC[C@H]2[C@@H]3CCc4cc(O)ccc4[C@H]3CC[C@]12C`, the Activity [1] is reported as “inactive”.
For `C[C@]12CC[C@@H]3c4ccc(O)cc4CC[C@H]3[C@@H]1CCC2=O`, the Activity [2] was “inactive”.
With `CC(C)C[C@H](NC(=O)[C@@H](O)[C@H](N)Cc1ccccc1)C(=O)NCCOCCOCCNC(=O)CO/N=C1\CC[C@H]2[C@@H]3CCc4cc(O)ccc4[C@H]3CC[C@]12C` the Activity [3] was “Active”.
`CC(C)C[C@H](NC(=O)[C@@H](O)[C@H](N)Cc1ccccc1)C(=O)NCCOCCOCCOCC(=O)NCCCOc1cc(/C=C/C(=O)c2cc(C(C)(C)C)cc(C(C)(C)C)c2)ccc1C(=O)O` was tested, and the Activity [4] was “inactive”, the Activity [5] was “Dose-dependent effect” and the Activity [6] was “inactive”. For the same compound, the Activity [7] was “inactive”.
`CC1=C(/C=C/C(C)=C/C=C/C(C)=C/C(=O)O)C(C)(C)CC/C1=N\OCC(=O)NCCOCCOCCOC(=O)[C@H](CC(C)C)NC(=O)[C@@H](O)[C@H](N)Cc1ccccc1` was tested, and the Activity [8] was “Active” and the Activity [9] was “inactive”.
For `CC(C)C[C@H](NC(=O)CCCc1ccccc1)C(=O)NCCOCCOCCOCC(=O)NCCCOc1cc(/C=C/C(=O)c2cc(C(C)(C)C)cc(C(C)(C)C)c2)ccc1C(=O)O`, the Activity [10] was “inactive”.
`CC(C)C[C@H](NC(=O)[C@@H](O)[C@H](N)Cc1ccccc1)C(=O)NCCOCCOCCOCC(=O)O[C@H]1CC[C@H]2[C@@H]3CC[C@H]4CC(=O)CC[C@]4(C)[C@H]3CC[C@]12C` was tested, and the Activity [11] was “Active”.
With `CNC(=O)[C@H](CC(C)C)NC(=O)[C@@H](O)[C@H](N)Cc1ccccc1` the Activity [11] was “Active”, the Activity [3] was “inactive” and the Activity [12] was “inactive”.
